PGC1a acetyl inh – PGC1a acetylation modulation, inhibitor mode. U2OS PGC1a acetylation, AlphaScreen anti-acetyl-lysine; with virally co-expressed GCN5 acetyltransferase. inhibition, % at 15.6 µM. 350,000 tested, 0.17% active;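 active means every replicate shows inhibition of at least 40%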;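 further: 0% = neutral control wells and 100% = positive control wells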
rRNA inh HTS – inhibitors of bacterial rRNA selective over humanized ribosomes. E. coli WT GFP vs humanized-ribosome RFP mutants, fluorescence, 24 h; stronger effect = lower value; DMSO median 0, no signal -100. 350,000 tested, 1.6% active. AID 720706. GFP signal change (wild-type ribosome), % (test concentration not listed);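 active means significant combined selectivity score with lowered wild-type GFP, culture density cut under 30%, mutant RFP and density less affected; inactive means any of these conditions unmet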
S100A4 inh HTS – inhibitors of human S100A4 binding to myosin IIA peptide. P26447. S100A4/TAMRA-MyoIIA peptide fluorescence polarization. inhibition, % at 10.7 µM. 360,000 tested, 0.14% active. AID 652163;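 active means mean inhibition of at least 70% across replicates, with every replicate also reaching that level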
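Material: S100A4 monomer protein | Medium: HEPES pH 7.2 with CaCl2, KCl, NaCl, DTT, Triton | Reagent: Labelled myosin peptide probe, 5 nM | Doses: One dose per compound | Times: 5 min incubation before reading | Benchmarks: Neutral control DMSO, positive control TFP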
ERAP1 HTS inh – ERAP1 (human) enzyme inhibition | Q9NZ08 | inhibition, % at 10.7 µM | recombinant ERAP1, Leu-AMC fluorescence, 60 min | 340,000 tested, 0.15% active;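 active means mean replicate inhibition of at least 30%, or all replicates individually reaching that 30% level; inactive means mean below 30% and not every replicate reaching it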;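 further: 0% = neutral control wells and 100% = L-leucinethiol positive control wells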
Target sequence (Q9NZ08 whole entry, looked up): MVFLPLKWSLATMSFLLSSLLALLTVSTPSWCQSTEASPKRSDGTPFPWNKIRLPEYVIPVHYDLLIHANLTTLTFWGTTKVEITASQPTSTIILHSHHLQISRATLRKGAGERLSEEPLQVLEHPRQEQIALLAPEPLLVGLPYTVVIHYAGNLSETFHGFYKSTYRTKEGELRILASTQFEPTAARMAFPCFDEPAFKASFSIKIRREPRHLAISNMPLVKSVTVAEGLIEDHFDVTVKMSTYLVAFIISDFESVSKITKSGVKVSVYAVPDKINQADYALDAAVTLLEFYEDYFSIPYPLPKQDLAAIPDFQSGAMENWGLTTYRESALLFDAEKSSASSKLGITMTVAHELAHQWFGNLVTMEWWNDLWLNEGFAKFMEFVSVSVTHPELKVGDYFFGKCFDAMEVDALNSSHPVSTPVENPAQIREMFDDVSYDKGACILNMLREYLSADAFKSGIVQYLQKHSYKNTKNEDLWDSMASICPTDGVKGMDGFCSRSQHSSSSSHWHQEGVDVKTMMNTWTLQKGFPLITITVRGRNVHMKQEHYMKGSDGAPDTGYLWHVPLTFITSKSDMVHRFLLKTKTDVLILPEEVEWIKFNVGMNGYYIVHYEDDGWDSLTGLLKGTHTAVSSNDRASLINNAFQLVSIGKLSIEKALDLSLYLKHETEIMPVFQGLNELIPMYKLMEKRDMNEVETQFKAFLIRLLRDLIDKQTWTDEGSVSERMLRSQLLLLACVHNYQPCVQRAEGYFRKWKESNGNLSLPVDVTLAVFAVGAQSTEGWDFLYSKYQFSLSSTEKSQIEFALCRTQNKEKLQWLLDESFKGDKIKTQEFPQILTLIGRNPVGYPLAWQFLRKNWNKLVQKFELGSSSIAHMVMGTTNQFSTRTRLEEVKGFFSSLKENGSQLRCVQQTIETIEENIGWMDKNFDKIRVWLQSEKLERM
ARNT TACC3 PPI – disruptors of human ARNT/TACC3 interaction. inhibition, % at 9.99 µM. 390,000 tested, 0.66% active. AlphaScreen His-ARNT PAS-B/GST-TACC3 binding, luminescence; TACC3 fragment carries E629A point mutation. AID 623870. Q9Y6A5;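 active means mean inhibition of replicates at least 50% and at least half of replicates each reaching 50%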;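 further: 0% = complete ARNT plus TACC3 wells and 100% = ARNT alone without TACC3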
CASP6 VEID inh – blocks human caspase-6 cleavage activity; P55212; purified caspase-6, Z-VEID-R110 cleavage fluorescence; 350,000 tested, 0.53% active; inhibition, % at 12.5 µM; AID 686996;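 active means mean inhibition across replicates at least about 35%, with every replicate also reaching that limit, limit read from the data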;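 further: 0% = median of neutral control wells and 100% = no fluorescence left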
* marks the source's active call; other numbers are inactive results. Sampled rows, rich in hits. Any-hit rate of the full collection: about 2.4%.

`CC1CC(C)CN(c2oc(Cc3ccccc3)nc2C#N)C1` (stereo unspecified) gave ARNT TACC3 PPI 33.1.
Screening O=C(c1ccccc1)c1ccncc1 returned PGC1a acetyl inh -2.2 and ARNT TACC3 PPI -2.6.
COc1cccc(-c2ccc3n(c2=O)C[C@@H]2[C@@H](CO)[C@H](C(=O)N4CCOCC4)N[C@H]32)c1 was read as rRNA inh HTS -0.6, S100A4 inh HTS 1.7, ERAP1 HTS inh 2.6, ARNT TACC3 PPI -3.8 and CASP6 VEID inh -2.2.
Screening N#Cc1ccc(-c2ccc([C@H]3[C@H](CO)N4C(=O)CN(C(=O)C5CC5)C[C@@H]34)cc2)cc1 returned PGC1a acetyl inh -4.5, rRNA inh HTS -1.2, S100A4 inh HTS inconclusive, ERAP1 HTS inh 38.4* and CASP6 VEID inh -3.7.
`O=C(NN=Cc1cc(Cl)ccc1[N+](=O)[O-])c1ccco1` gave rRNA inh HTS -19.4*, S100A4 inh HTS -3.0, ERAP1 HTS inh 1.2, ARNT TACC3 PPI -3.8 and CASP6 VEID inh 0.9.
`Nc1nonc1-n1nnc(C(=O)N/N=C/c2ccccn2)c1CNc1ccccc1` gave PGC1a acetyl inh 10.3, rRNA inh HTS -7.7, S100A4 inh HTS 0.8, ERAP1 HTS inh -2.9 and ARNT TACC3 PPI 46.6*.
O=C(Nc1cccc(Cl)c1)Nc1cccc(Cl)c1 was read as PGC1a acetyl inh -0.7 and ARNT TACC3 PPI -3.4.
Screening NS(=O)(=O)c1ccc(CCNC(=O)c2cc([N+](=O)[O-])ccc2N2CCCCC2)cc1 returned rRNA inh HTS -17.1*, S100A4 inh HTS 2.7, ERAP1 HTS inh 1.0, ARNT TACC3 PPI 2.5 and CASP6 VEID inh 1.7.
`Cc1ccccc1S(=O)(=O)N1C[C@@H](O)COC[C@H]2O[C@@H](CC(=O)N3CCCCC3)CC[C@@H]21` gave PGC1a acetyl inh -8.6, rRNA inh HTS 1.2, S100A4 inh HTS -24.7, ERAP1 HTS inh 1.1, ARNT TACC3 PPI 9.2 and CASP6 VEID inh 0.4.
For CC1CCCC(NC(=O)c2ccc3c(SCC(=O)O)c4c(nc3c2)CCC4)C1C (stereo unspecified) the results were PGC1a acetyl inh 0.6, rRNA inh HTS 1.7, S100A4 inh HTS -2.2, ARNT TACC3 PPI -6.4 and CASP6 VEID inh 42.9*.
`COC(=O)CCCCCCCCCC[N+]1(C)CCCCC1` gave ARNT TACC3 PPI -2.0.
For CCCNC(=O)Nc1ccc2c(c1)OC[C@H](C)N(C(=O)C1CC1)C[C@H](C)[C@@H](OC)CN(C)C2=O the results were rRNA inh HTS 0.1, S100A4 inh HTS 92.6*, ERAP1 HTS inh 0.6, ARNT TACC3 PPI -20.8 and CASP6 VEID inh 4.0.
Screening CN1C(=O)c2cc(NC(=O)NC3CCCC3)ccc2OC[C@H]2O[C@@H](CC(=O)O)CC[C@@H]21 returned PGC1a acetyl inh 0.4, rRNA inh HTS 5.9, S100A4 inh HTS 1.4, ERAP1 HTS inh -1.2, ARNT TACC3 PPI 2.0 and CASP6 VEID inh -1.7.
O=C(c1cccc(F)c1)N1CC[C@H]2[C@H](CO)Nc3ccc(-c4ccc(F)cc4)cc3[C@H]21 was read as PGC1a acetyl inh 3.5, rRNA inh HTS -58.7, S100A4 inh HTS 102.0*, ERAP1 HTS inh 0.7, ARNT TACC3 PPI 11.8 and CASP6 VEID inh -0.5.
COc1ccc2c3c([nH]c2c1)[C@@H](CO)N(C(C)=O)CC31CN(S(=O)(=O)c2ccccc2)C1 was read as PGC1a acetyl inh -3.4, rRNA inh HTS -7.1, S100A4 inh HTS -11.3 and ERAP1 HTS inh 1.3.
Screening O=C(c1cccc(F)c1)N1CC2(C1)[C@@H](c1ccccc1)[C@@H](CO)N2C(=O)C1CCC1 returned PGC1a acetyl inh 4.2, rRNA inh HTS -2.6, S100A4 inh HTS -8.8, ERAP1 HTS inh -3.8 and CASP6 VEID inh 0.1.
`Cc1ccc(CSCC(=O)N(C)CC(=O)Nc2c(Cl)cccc2Cl)cc1` gave rRNA inh HTS -0.5, S100A4 inh HTS 0.3, ERAP1 HTS inh 0.4, ARNT TACC3 PPI 6.8 and CASP6 VEID inh -0.7.
Cc1csc(N/N=C/c2ccccn2)n1 was read as PGC1a acetyl inh 10.3, rRNA inh HTS -31.6*, S100A4 inh HTS -5.2, ERAP1 HTS inh -0.6, ARNT TACC3 PPI 59.0* and CASP6 VEID inh -1.3.
COc1ccc(C(=O)/C(=C\c2ccco2)N2C=CC=CC2=C(C#N)C#N)cc1 was read as PGC1a acetyl inh 71.3* and ARNT TACC3 PPI -34.9.
For COC(=O)c1cc(NC(=O)Nc2cccc(Cl)c2)ccc1Cl the results were PGC1a acetyl inh -12.9, rRNA inh HTS -51.0*, S100A4 inh HTS 0.8, ERAP1 HTS inh -3.4, ARNT TACC3 PPI -5.5 and CASP6 VEID inh -0.6.
For O=S(=O)(c1ccc(-c2nc3ccccc3s2)cc1)N1CCCC1 the results were PGC1a acetyl inh 2.1 and ARNT TACC3 PPI -2.1.
For O=c1c2c(-c3ccccc3)csc2ncn1/N=C/c1cccc([N+](=O)[O-])c1O the results were rRNA inh HTS -11.4, S100A4 inh HTS 0.2, ERAP1 HTS inh -4.1, ARNT TACC3 PPI 72.5* and CASP6 VEID inh -0.7.
CC(=O)Nc1ccc(NC2=C/C(=N/S(=O)(=O)c3cccs3)c3ccccc3C2=O)cc1 was read as PGC1a acetyl inh 70.4*, rRNA inh HTS 5.5, S100A4 inh HTS -1.4, ERAP1 HTS inh 1.5, ARNT TACC3 PPI 23.5 and CASP6 VEID inh 98.5*.
`CCS(=O)(=O)N1CC(=O)N2[C@@H](CO)[C@H](c3ccc(-c4ccccc4C)cc3)[C@@H]2C1` gave rRNA inh HTS -2.3.
`CO[C@@H]1CN(C)C(=O)c2ccc(NS(=O)(=O)c3ccc(Cl)cc3)cc2OC[C@H](C)N(C)C[C@@H]1C` gave PGC1a acetyl inh 17.5, rRNA inh HTS 2.5, S100A4 inh HTS -0.3, ERAP1 HTS inh -5.2, ARNT TACC3 PPI -8.3 and CASP6 VEID inh -3.7.
`O=C(NC(=S)NNC(=O)c1ccccc1O)c1cccnc1` gave rRNA inh HTS -34.1, S100A4 inh HTS 0.3, ERAP1 HTS inh 1.1, ARNT TACC3 PPI 67.3* and CASP6 VEID inh 2.5.
Screening CC(C)C#Cc1ccc([C@@H]2[C@@H](CO)N3C(=O)CN(C(=O)NC4CCCC4)C[C@@H]23)cc1 returned PGC1a acetyl inh 6.9, rRNA inh HTS 3.8, S100A4 inh HTS -7.7, ERAP1 HTS inh -4.8 and CASP6 VEID inh 3.0.
`COc1ccccc1S(=O)(=O)N[C@H]1CC[C@@H](CCNC(=O)C2CC2)O[C@@H]1CO` gave PGC1a acetyl inh 1.8, rRNA inh HTS 1.7, S100A4 inh HTS -9.0, ERAP1 HTS inh 0.4, ARNT TACC3 PPI -6.6 and CASP6 VEID inh 1.2.
Screening O=[N+]([O-])c1cc(O)c2ncccc2c1 returned rRNA inh HTS -41.0, S100A4 inh HTS 3.3, ERAP1 HTS inh -4.4 and CASP6 VEID inh 46.9*.

Source: PubChem
